According to ChEMBL document CHEMBL4689842, “EUbOPEN Chemogenomics Library wave 1” (2021):
Values joined by “and” are separate entries in the source; they are usually repeats but may differ in a detail not shown here. Equal entries are not always repeated.

Test system: Fibroblast
Experiment: Multiplex assay against human fibroblast
Type: toxicity, cell-based
In short: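 Live cells carried four stains from seeding: Hoechst33342, BioTracker Green Microtubule Cytoskeleton Dye, MitoTracker Red and Annexin V Alexa Fluor 680. They were imaged on a CQ1 microscope at 37°C and 5% CO2 after compound addition. Using CellPathfinder machine-learning gating, cells were split into Hoechst high-intensity objects or normal cells, normal cells into healthy, pyknosed or fragmented nuclei, and pyknosed cells into mitotic or apoptotic; tubulin, mitochondrial-mass and membrane-permeability phenotypes are per cents of healthy-nucleus cells.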

[1] = 12 h, 1 µM, compound concentration 1 uM, replicate 1
[2] = 12 h, 1 µM, compound concentration 1 uM, replicate 2
[3] = 12 h, 10 µM, compound concentration 10 uM, replicate 1
[4] = 12 h, 10 µM, compound concentration 10 uM, replicate 2
[5] = 24 h, 1 µM, compound concentration 1 uM, replicate 1
[6] = 24 h, 1 µM, compound concentration 1 uM, replicate 2
[7] = 24 h, 10 µM, compound concentration 10 uM, replicate 1
[8] = 24 h, 10 µM, compound concentration 10 uM, replicate 2

For `CC(=O)O[C@H]1C(=O)[C@@]2(C)[C@H]([C@H](OC(=O)c3ccccc3)[C@]3(O)C[C@H](OC(=O)[C@H](O)[C@@H](NC(=O)c4ccccc4)c4ccccc4)C(C)=C1C3(C)C)[C@]1(OC(C)=O)CO[C@@H]1C[C@@H]2O` [PACLITAXEL], the “Population Apoptotic (%)” value [1] was 55% and 76%, the “Population Fragmented Nuclei (%)” value [1] was 25% and 15% and the “Population Healthy Nuclei (%)” value [1] was 66% and 75%. For the same compound, the “Population Hoechst High Intensity Objects (%)” value [1] was 11% and 8%, the “Population Membrane Permeable-Phenotype (%)” value [1] was 5% and the “Population Mitochondria Different-Phenotype (%)” value [1] was 3% and 2%. The “Population Mitotic Cells (%)” value [1] was 45% and 23%, the “Population Normal (%)” value [1] was 88% and 91% and the “Population Pyknosed Nuclei (%)” value [1] was 8% and 9%. For the same compound, the “Population Tubulin-Different-Phenotype (%)” value [1] was 0%, the “Total Cell Count” value [1] was 281 and 246 and the “Population Fragmented Nuclei (%)” value [2] was 46% and 34%. For the same compound, the “Population Healthy Nuclei (%)” value [2] was 35% and 59%, the “Population Hoechst High Intensity Objects (%)” value [2] was 32% and 39% and the “Population Mitochondria Different-Phenotype (%)” value [2] was 10% and 15%. For the same compound, the “Population Mitotic Cells (%)” value [2] was 40% and 100%, the “Population Normal (%)” value [2] was 67% and 60% and the “Population Pyknosed Nuclei (%)” value [2] was 18% and 6%. For the same compound, the “Population Tubulin-Different-Phenotype (%)” value [2] was 10% and 26%, the “Total Cell Count” value [2] was 80 and 73 and the “Population Apoptotic (%)” value [3] was 81% [middle of 4 runs]. The “Population Fragmented Nuclei (%)” value [3] was 23% and 24%, the “Population Healthy Nuclei (%)” value [3] was 61% [middle of 4 runs] and the “Population Hoechst High Intensity Objects (%)” value [3] was 12% [middle of 4 runs]. For the same compound, the “Population Membrane Permeable-Phenotype (%)” value [3] was 5% and 3%, the “Population Mitochondria Different-Phenotype (%)” value [3] was 5% and 4% and 2% and the “Population Mitotic Cells (%)” value [3] was 26% [middle of 4 runs]. For the same compound, the “Population Normal (%)” value [3] was 88% and 90% and 79% and 87%, the “Population Pyknosed Nuclei (%)” value [3] was 14% and 21% and 11% and the “Total Cell Count” value [3] was 304 [middle of 4 runs]. The “Population Fragmented Nuclei (%)” value [4] was 58% [middle of 4 runs], the “Population Healthy Nuclei (%)” value [4] was 42% [middle of 4 runs] and the “Population Hoechst High Intensity Objects (%)” value [4] was 37% [middle of 4 runs]. For the same compound, the “Population Normal (%)” value [4] was 68% and 62% and 51% and 72%, the “Population Pyknosed Nuclei (%)” value [4] was 7% and 6% and 8% and the “Population Tubulin-Different-Phenotype (%)” value [4] was 9% [middle of 4 runs]. For the same compound, the “Total Cell Count” value [4] was 93 and 80 and 115, the “Population Apoptotic (%)” value [5] was 48% and 38% and the “Population Fragmented Nuclei (%)” value [5] was 18% and 13%. The “Population Healthy Nuclei (%)” value [5] was 70% and 74%, the “Population Hoechst High Intensity Objects (%)” value [5] was 14% and 13% and the “Population Membrane Permeable-Phenotype (%)” value [5] was 5% and 4%. The “Population Mitotic Cells (%)” value [5] was 52% and 61%, the “Population Normal (%)” value [5] was 85% and 86% and the “Population Pyknosed Nuclei (%)” value [5] was 11%. The “Total Cell Count” value [5] was 264 and 252, the “Population Fragmented Nuclei (%)” value [6] was 54% and 48% and the “Population Healthy Nuclei (%)” value [6] was 28% and 48%. For the same compound, the “Population Hoechst High Intensity Objects (%)” value [6] was 33% and 29%, the “Population Membrane Permeable-Phenotype (%)” value [6] was 13% and 11% and the “Population Mitochondria Different-Phenotype (%)” value [6] was 0% and 7%. The “Population Mitotic Cells (%)” value [6] was 44% and 100%, the “Population Normal (%)” value [6] was 66% and 70% and the “Total Cell Count” value [6] was 80 and 77. For the same compound, the “Population Apoptotic (%)” value [7] was 71% [middle of 4 runs], the “Population Fragmented Nuclei (%)” value [7] was 26% [middle of 4 runs] and the “Population Healthy Nuclei (%)” value [7] was 64% [middle of 4 runs]. For the same compound, the “Population Hoechst High Intensity Objects (%)” value [7] was 15% [middle of 4 runs], the “Population Mitochondria Different-Phenotype (%)” value [7] was 2% and 0% and the “Population Normal (%)” value [7] was 85% and 87% and 84% and 75%. For the same compound, the “Population Pyknosed Nuclei (%)” value [7] was 16% and 15%, the “Total Cell Count” value [7] was 291 and 285 and 333 and the “Population Apoptotic (%)” value [8] was 44% [middle of 4 runs]. For the same compound, the “Population Fragmented Nuclei (%)” value [8] was 62% [middle of 4 runs], the “Population Healthy Nuclei (%)” value [8] was 40% and 28% and 26% and the “Population Hoechst High Intensity Objects (%)” value [8] was 35% [middle of 4 runs]. For the same compound, the “Population Membrane Permeable-Phenotype (%)” value [8] was 17% [middle of 4 runs], the “Population Normal (%)” value [8] was 68% and 64% and 53% and 72% and the “Population Pyknosed Nuclei (%)” value [8] was 11% [middle of 4 runs]. The “Total Cell Count” value [8] was 93 [middle of 4 runs].
